For 39 molecules, IC50, inhibition and Ki results are on record in ChEMBL document CHEMBL1136288, “A catch-and-release strategy for the combinatorial synthesis of 4-acylamino-1,3-thiazoles as potential CDK5 inhibitors” (Bioorg Med Chem Lett, 2003).

Molecules are shown by their SMILES.

Assay [1] concerns the target T1, Cyclin-dependent kinase 5/CDK5 activator 1 (Homo sapiens, UniProt Q00535). The assay can be described thus: Ability to inhibit Cyclin-dependent kinase 5-p35. It counts as protein-complex assay. The method, boiled down:
(§1)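 CDK5/GST-p25 was at 0.5 nM and CDK2/GST-cyclin A at 4 nM. Incubated 30 min at 37 °C, stopped with streptavidin SPA beads/EDTA, and counted. IC50 came from a sigmoidal dose-response fit, averaged when repeated.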

Assay [2] addresses Cyclin-dependent kinase 2/cyclin A (Homo sapiens, UniProt P24941). The assay can be described thus: Ability to inhibit cyclin-dependent kinase 2-cyclin A. It counts as protein-complex assay. The method, boiled down: as §1
Assay [3] has as its target T2, Cyclin-dependent kinase 5/CDK5 activator 1 (Homo sapiens) (UniProt Q00535+Q15078). Put plainly: Inhibition of Cyclin-dependent kinase 5-p35nck5a. It counts as protein-complex assay. The conditions noted are these: concentration not given here. The method, boiled down:
as §1

Assay [4] concerns the target T1, Cyclin-dependent kinase 5/CDK5 activator 1. Put plainly: Inhibition of Tau Protein Kinase II (TPK II). It counts as protein-complex assay. The method, boiled down:
as §1

A short description of assay [5]: Specificity for CDK5 over Cyclin-dependent kinase 2-cyclin A.
Assay [6] concerns the target T2, Cyclin-dependent kinase 5/CDK5 activator 1 (Homo sapiens). Put plainly: Inhibition of Cyclin-dependent kinase 5-p35nck5a at 20 uM. The format is protein-complex assay.

T1 sequence (Q00535 whole entry): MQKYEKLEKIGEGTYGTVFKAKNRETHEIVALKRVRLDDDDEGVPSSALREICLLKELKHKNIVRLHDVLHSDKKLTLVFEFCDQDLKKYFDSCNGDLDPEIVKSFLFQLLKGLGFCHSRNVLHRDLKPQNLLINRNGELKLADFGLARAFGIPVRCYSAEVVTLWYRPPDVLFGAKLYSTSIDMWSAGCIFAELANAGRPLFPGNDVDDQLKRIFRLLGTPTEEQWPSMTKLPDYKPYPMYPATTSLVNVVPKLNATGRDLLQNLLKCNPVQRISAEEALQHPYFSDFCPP
T1 sequence (Q15078 whole entry, further chain): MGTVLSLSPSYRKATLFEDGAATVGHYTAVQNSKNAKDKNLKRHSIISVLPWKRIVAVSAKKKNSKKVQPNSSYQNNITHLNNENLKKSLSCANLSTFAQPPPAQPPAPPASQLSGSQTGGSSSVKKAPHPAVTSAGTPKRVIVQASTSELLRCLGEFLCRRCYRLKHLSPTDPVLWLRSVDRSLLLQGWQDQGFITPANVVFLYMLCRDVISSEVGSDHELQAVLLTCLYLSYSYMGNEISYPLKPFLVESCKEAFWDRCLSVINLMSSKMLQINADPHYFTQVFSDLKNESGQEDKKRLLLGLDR
T2 sequence (Q00535 whole entry): as the sequence (Q00535 whole entry) above
T2 sequence (Q15078 99-307 partner limits assumed): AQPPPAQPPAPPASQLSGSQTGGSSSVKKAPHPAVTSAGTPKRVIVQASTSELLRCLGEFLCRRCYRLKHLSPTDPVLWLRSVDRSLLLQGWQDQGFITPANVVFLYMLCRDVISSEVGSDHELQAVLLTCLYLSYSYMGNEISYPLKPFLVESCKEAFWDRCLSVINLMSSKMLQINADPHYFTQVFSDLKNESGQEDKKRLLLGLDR

Usually IC50 stands for the midpoint of a concentration-inhibition curve. Low readings indicate inhibition by little substance, high ones a need for much substance. In the case of `O=C(Nc1csc(-c2ccccc2Cl)n1)NN1CCOCC1`, the results for the IC50 in assay [1] and in assay [2] were 30 µM and 10 µM, respectively.
`O=C(Nc1csc(Cc2c(Cl)cccc2Cl)n1)NN(Cc1ccccc1)Cc1ccccc1` gave an IC50 in assay [1] of over 100 µM.
Consider `CONC(=O)Nc1csc(Cc2c(Cl)cccc2Cl)n1`, for which the half-inhibitory concentration (IC50) is 9 µM in assay [1] and over 100 µM in assay [2].
On to `Cc1cccc(-c2nc(NC(=O)NOc3ccccc3)cs2)c1`, for which the IC50 in assay [1] is 16 µM; in assay [2], over 100 µM.
In the case of `Cc1cccc(-c2nc(NC(=O)NN3CCOCC3)cs2)c1`, the IC50 in assay [1] was 30 µM; in assay [2] it was 20 µM.
The like results for `O=C(Nc1csc(CS(=O)(=O)c2ccccn2)n1)NN1CCOCC1` were, in that order, 10 µM and 5 µM.
Turning to `CN(NC(=O)Nc1csc(Cc2c(Cl)cccc2Cl)n1)c1ccccc1`, the IC50 in assay [1] amounted to 10 µM; in assay [2] it was 60 µM.
Consider `COC[C@H]1CCCN1NC(=O)Nc1csc(Cc2c(Cl)cccc2Cl)n1`, for which the 50% inhibitory concentration (IC50) in assay [1] was over 100 µM.
As for `O=C(Nc1csc(Cc2c(Cl)cccc2Cl)n1)NN1CCCCC1`, the half-inhibitory concentration (IC50) in assay [1] was found to be 6 µM; in assay [2] it was 30 µM.
Regarding `COc1ccc(OCc2nc(NC(=O)NN3CCOCC3)cs2)cc1`, the results for the IC50 in assay [1] and in assay [2] were 30 µM and 20 µM, respectively.
As for `O=C(Nc1csc(Cc2ccccc2)n1)NN1CCOCC1`, the values for the IC50 in assay [1] and in assay [2] were 55 µM and over 100 µM, respectively.
The like results for `CS(=O)(=O)Cc1nc(NC(=O)NOc2ccccc2)cs1` were, in that order, 6 µM and 90 µM.
The like results for `CN(C)NC(=O)Nc1csc(Cc2c(Cl)cccc2Cl)n1` were, in that order, 4 µM and 10 µM.
The inhibition is the share of the control response that was lost under treatment. `O=C(Nc1csc(Cc2ccc(Br)cc2)n1)NN1CCOCC1`: in assay [3], the inhibition was 26%.
For `CC(C)(C)ONC(=O)Nc1csc(Cc2c(Cl)cccc2Cl)n1`, the IC50 in assay [1] worked out at 1 µM; in assay [2], 15 µM.
In general, Ki refers to a dissociation constant, usually derived from enzyme kinetics or from competition with a known ligand. A low value points to tighter binding. For `O=C(Nc1csc(Cc2c(Cl)cccc2Cl)n1)NN1CCOCC1`, in assay [4], the Ki was 0.5 µM. Besides, the results for the IC50 in assay [1], in assay [2] and in assay [5] were 1 µM, 10 µM and 10 µM, respectively.
As for `O=C(NOCc1c(F)c(F)c(F)c(F)c1F)Nc1csc(Cc2c(Cl)cccc2Cl)n1`, in assay [1], the IC50 is over 100 µM.
Molecule `CNNC(=O)Nc1csc(Cc2c(Cl)cccc2Cl)n1` displayed an IC50 in assay [1] of over 100 µM.
For the molecule `CCc1nc(NC(=O)NN2CCOCC2)cs1`, in assay [1], the IC50 is over 100 µM.
For the molecule `C=CCONC(=O)Nc1csc(Cc2c(Cl)cccc2Cl)n1`, the IC50 in assay [1] came out at 6 µM; in assay [2], 40 µM.
As to `CNN(C)C(=O)Nc1csc(Cc2c(Cl)cccc2Cl)n1`, the IC50 in assay [1] was over 100 µM.
In assay [1], `NNC(=O)Nc1csc(Cc2c(Cl)cccc2Cl)n1` came in with an IC50 of over 100 µM.
As for `O=C(Nc1csc(-c2cccs2)n1)NN1CCOCC1`, the IC50 in assay [1] amounted to 30 µM; in assay [2], 10 µM.
Turning to `O=C(Nc1csc(Cc2c(Cl)cccc2Cl)n1)NN1CCCC1`, the IC50 is 3 µM in assay [1] and 20 µM in assay [2].
In assay [1], `O=C(NNc1ccccc1)Nc1csc(Cc2c(Cl)cccc2Cl)n1` yielded an IC50 of over 100 µM.
The same measure, in the same setting: in the case of `Cc1ccc(-c2nc(NC(=O)NN3CCOCC3)cs2)cc1` it was over 100 µM.
Consider `O=C(Nc1csc(CSc2ccccc2)n1)NN1CCOCC1`, for which the IC50 in assay [1] and in assay [2] was 30 µM throughout.
As to `O=C(Nc1csc(COc2ccccc2)n1)NN1CCOCC1`, the IC50 in assay [1] was 80 µM; in assay [2] it was over 100 µM.
`CCONC(=O)Nc1csc(Cc2c(Cl)cccc2Cl)n1`: the half-inhibitory concentration (IC50) turned out to be 5 µM in assay [1] and 20 µM in assay [2].
For the molecule `O=C(Nc1csc(-c2ccccc2)n1)NN1CCOCC1`, the values for the concentration for half-maximal inhibition (IC50) in assay [1] and in assay [2] were 9 µM and 6 µM, respectively.
`CS(=O)(=O)Cc1nc(NC(=O)NN2CCOCC2)cs1` yielded an inhibition in assay [3] of 35%.
For `O=C(NOc1ccccc1)Nc1csc(-c2ccccc2)n1`, the IC50 is 8 µM in assay [1] and 35 µM in assay [2].
Molecule `O=C(Nc1csc(-c2ccc(Cl)cc2)n1)NN1CCOCC1` gave an IC50 in assay [1] of over 100 µM.
For the molecule `O=C(NOC1CCCCO1)Nc1csc(Cc2c(Cl)cccc2Cl)n1` (stereo unspecified), the IC50 in assay [1] was 3 µM; in assay [2] it was 90 µM.
`O=C(NOCc1ccccc1)Nc1csc(Cc2c(Cl)cccc2Cl)n1` returned an inhibition in assay [6] of 40%.
As to `O=C(NOc1ccccc1)Nc1csc(Cc2ccccc2)n1`, the IC50 is 20 µM in assay [1] and over 100 µM in assay [2].
The like results for `O=C(Nc1csc(Cc2c(Cl)cccc2Cl)n1)NN1CCCCCC1` were, in that order, 10 µM and 70 µM.
In the case of `O=C(Nc1csc(Cc2ccccc2Cl)n1)NN1CCOCC1`, the inhibition in assay [3] is 30%.
Turning to `O=C(NOc1ccccc1)Nc1csc(Cc2c(Cl)cccc2Cl)n1`, the IC50 in assay [1] is 0.9 µM; in assay [2], over 100 µM.
